From ChEMBL document CHEMBL1149274, “Stereochemical analysis of (hydroxyethyl)urea peptidomimetic inhibitors of gamma-secretase” (J Med Chem, 2004) come the findings set out here.

Assay [1] deals with Gamma-secretase. Briefly: Inhibition of gamma secretase isolated from HeLa cells by ELISA. The assay is classed as cell-free, Homo sapiens. In short, it runs like this:
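HeLa membranes were washed in 0.1 M Na2CO3, pH 11.3, then solubilized in 1% CHAPSO. The preparation (0.2 mg protein/mL) was incubated with compound or DMSO and the C100Flag substrate at 37 °C for 0 or 4 h. Reactions were stopped with 0.5% SDS and boiling for 5 min. Aβ x-40 and x-42 products were measured by sandwich ELISA (capture 2G3/21F12, biotinylated 266 reporter).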
For orientation: In an ELISA, binding on a coated surface is turned into a signal by an enzyme label.

The target in assay [2] is Gamma-secretase. Briefly: Inhibition of gamma secretase in CHO cells expressing human APP by ELISA. Format: cell-based. An outline of the steps:
(§1)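 CHO 7w cells stably expressing the 751-residue APP splice variant, grown to confluence in DMEM with 200 μg/mL G418. Compounds were added from DMSO stocks to a final 1% DMSO; vehicle-only wells served as controls. After 4 or 24 h, the medium was spun at 3000g for 5 min. Aβ40 and Aβ42 were measured by sandwich ELISA (capture 2G3/21F12, biotinylated 3D6 reporter, TMB read at 455 nm). Mean ± SD of three experiments.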

In assay [3] the target is Gamma-secretase. Briefly: Inhibition of gamma secretase in CHO cells expressing human APP after 4 hrs by ELISA. Format: cell-based. An outline of the steps: as §1
The target in assay [4] is Gamma-secretase. Briefly: Inhibition of gamma secretase in CHO cells expressing human APP after 24 hrs by ELISA. Format: cell-based. An outline of the steps:
as §1

By IC50 is commonly meant the point on the concentration scale where inhibition reaches its midpoint. Regarding `COC(=O)[C@H](NC(=O)[C@@H](C)NC(=O)N(Cc1ccccc1)C[C@@H](O)[C@@H](Cc1ccccc1)NC(=O)OC(C)(C)C)C(C)C`, the IC50 against Gamma-secretase [1] stood at 3 µM; at Gamma-secretase [2], 10 µM.

`COC(=O)[C@@H](CC(C)C)NC(=O)[C@@H](CC(C)C)NC(=O)N(Cc1ccccc1)C[C@@H](O)[C@@H](Cc1ccccc1)NC(=O)OC(C)(C)C`: the IC50 against Gamma-secretase [1] came out at 0.2 µM; on Gamma-secretase [2], 3 µM; against Gamma-secretase [3] it was 3 µM; on Gamma-secretase [4] it was 9 µM.

For `COC(=O)[C@@H](CC(C)C)NC(=O)[C@@H](CC(C)C)NC(=O)N(Cc1ccccc1)C[C@H](O)[C@@H](Cc1ccccc1)NC(=O)OC(C)(C)C`, the IC50 amounted to 2 µM on Gamma-secretase [1] and 8 µM against Gamma-secretase [2].

For `COC(=O)[C@H](NC(=O)[C@@H](CC(C)C)NC(=O)N(Cc1ccccc1)C[C@H](O)[C@@H](Cc1ccccc1)NC(=O)OC(C)(C)C)C(C)C`, the IC50 against Gamma-secretase [1] is 3 µM; against Gamma-secretase [2], 10 µM.

As for `COC(=O)[C@H](CC(C)C)NC(=O)[C@H](CC(C)C)NC(=O)N(Cc1ccccc1)C[C@@H](O)[C@H](Cc1ccccc1)NC(=O)OC(C)(C)C`, the IC50 came to 0.03 µM against Gamma-secretase [1], 0.6 µM against Gamma-secretase [2], 0.6 µM against Gamma-secretase [3] and 9.4 µM at Gamma-secretase [4].

In the case of `COC(=O)[C@@H](CC(C)C)NC(=O)N(Cc1ccccc1)C[C@@H](O)[C@@H](Cc1ccccc1)NC(=O)OC(C)(C)C`, the IC50 was found to be 6 µM at Gamma-secretase [1] and 15 µM against Gamma-secretase [2].

For the molecule `COC(=O)[C@H](NC(=O)[C@H](NC(=O)N(Cc1ccccc1)C[C@@H](O)[C@@H](Cc1ccccc1)NC(=O)OC(C)(C)C)C(C)C)C(C)C`, the figures for the IC50 against Gamma-secretase [1] and at Gamma-secretase [2] were 2 µM and 12 µM, respectively.

On to `COC(=O)[C@@H](NC(=O)[C@H](CC(C)C)NC(=O)N(Cc1ccccc1)C[C@@H](O)[C@@H](Cc1ccccc1)NC(=O)OC(C)(C)C)C(C)C`, for which the figures for the concentration for half-maximal inhibition (IC50) at Gamma-secretase [1] and against Gamma-secretase [2] were 0.01 µM and 0.4 µM, respectively.

Regarding `CC(C)C[C@H](NC(=O)[C@@H](CC(C)C)NC(=O)N(Cc1ccccc1)C[C@@H](O)[C@@H](Cc1ccccc1)NC(=O)OC(C)(C)C)C(=O)OC(C)(C)C`, the IC50 came to 0.6 µM on Gamma-secretase [3] and 7 µM against Gamma-secretase [4].

Take `COC(=O)[C@H](NC(=O)[C@H](CC(C)C)NC(=O)N(Cc1ccccc1)C[C@@H](O)[C@@H](Cc1ccccc1)NC(=O)OC(C)(C)C)C(C)C`: the IC50 is 0.08 µM on Gamma-secretase [1] and 0.8 µM against Gamma-secretase [2].

For `COC(=O)[C@H](NC(=O)[C@H](CC(C)C)NC(=O)N(Cc1ccccc1)C[C@@H](O)[C@H](Cc1ccccc1)NC(=O)OC(C)(C)C)C(C)C`, the IC50 against Gamma-secretase [1] came to 0.6 µM; on Gamma-secretase [2], 1 µM.

On to `COC(=O)[C@@H](NC(=O)[C@@H](CC(C)C)NC(=O)N(Cc1ccccc1)C[C@@H](O)[C@H](Cc1ccccc1)NC(=O)OC(C)(C)C)C(C)C`, for which the IC50 against Gamma-secretase [1] amounted to 0.06 µM; at Gamma-secretase [2] it was 0.8 µM.

`COC(=O)[C@@H](C)NC(=O)[C@@H](CC(C)C)NC(=O)N(Cc1ccccc1)C[C@@H](O)[C@@H](Cc1ccccc1)NC(=O)OC(C)(C)C`: the figures for the IC50 against Gamma-secretase [1] and on Gamma-secretase [2] were 2 µM and 7 µM, respectively.

In the case of `COC(=O)[C@H](NC(=O)[C@@H](Cc1ccccc1)NC(=O)N(Cc1ccccc1)C[C@@H](O)[C@@H](Cc1ccccc1)NC(=O)OC(C)(C)C)C(C)C`, the IC50 was found to be 9 µM against Gamma-secretase [1] and 24 µM on Gamma-secretase [2].

Regarding `COC(=O)[C@H](NC(=O)[C@@H](CC(C)C)NC(=O)N(Cc1ccccc1)C[C@@H](O)[C@@H](Cc1ccccc1)NC(=O)OC(C)(C)C)C(C)C`, the IC50 against Gamma-secretase [1] was 0.1 µM; on Gamma-secretase [2] it was 2 µM; against Gamma-secretase [3], 2 µM; against Gamma-secretase [4], 17 µM.

As to `COC(=O)[C@H](NC(=O)[C@@H](CC(C)C)NC(=O)N(Cc1ccccc1)C[C@@H](O)[C@@H](Cc1ccccc1)NC(=O)[C@@H](C)NC(=O)OC(C)(C)C)C(C)C`, the IC50 against Gamma-secretase [1] amounted to 12 µM; at Gamma-secretase [2], 30 µM.

With `COC(=O)[C@@H](NC(=O)[C@H](CC(C)C)NC(=O)N(Cc1ccccc1)C[C@@H](O)[C@H](Cc1ccccc1)NC(=O)OC(C)(C)C)C(C)C`, the IC50 at Gamma-secretase [1] amounted to 0.01 µM; at Gamma-secretase [2], 0.4 µM; against Gamma-secretase [3], 0.4 µM; at Gamma-secretase [4], 18 µM.

As to `COC(=O)[C@H](NC(=O)[C@@H](CC(C)C)NC(=O)N(Cc1ccccc1)C[C@@H](O)[C@@H](Cc1ccccc1)NC(=O)[C@@H](CC(C)C)NC(=O)OC(C)(C)C)C(C)C`, the IC50 on Gamma-secretase [1] was found to be 0.9 µM; at Gamma-secretase [2], 2 µM.

For the molecule `COC(=O)[C@H](NC(=O)[C@@H](CC(C)C)NC(=O)N(Cc1ccccc1)C[C@@H](O)[C@@H](Cc1ccccc1)NC(=O)[C@H](NC(=O)OC(C)(C)C)C(C)C)C(C)C`, the IC50 against Gamma-secretase [1] was determined as 3 µM; against Gamma-secretase [2], 7 µM.

Turning to `COC(=O)[C@@H](Cc1ccccc1)NC(=O)[C@@H](CC(C)C)NC(=O)N(Cc1ccccc1)C[C@@H](O)[C@@H](Cc1ccccc1)NC(=O)OC(C)(C)C`, the IC50 against Gamma-secretase [1] is 0.8 µM; against Gamma-secretase [2], 3 µM.

With `COC(=O)[C@H](NC(=O)[C@@H](CC(C)C)NC(=O)N(CC(C)C)C[C@@H](O)[C@@H](Cc1ccccc1)NC(=O)OC(C)(C)C)C(C)C`, the IC50 at Gamma-secretase [1] turned out to be 2 µM; on Gamma-secretase [2], 5 µM.

Take `COC(=O)[C@H](NC(=O)[C@@H](CC(C)C)NC(=O)N(Cc1ccccc1)C[C@@H](O)[C@@H](Cc1ccccc1)NC(=O)[C@@H](Cc1ccccc1)NC(=O)OC(C)(C)C)C(C)C`: the values for the IC50 against Gamma-secretase [1] and against Gamma-secretase [2] were 2 µM and 8 µM, respectively.

`COC(=O)[C@H](NC(=O)[C@@H](CC(C)C)NC(=O)N(C)C[C@@H](O)[C@@H](Cc1ccccc1)NC(=O)OC(C)(C)C)C(C)C`: the IC50 turned out to be 7 µM at Gamma-secretase [1] and 12 µM on Gamma-secretase [2].

On to `COC(=O)[C@@H](NC(=O)[C@@H](CC(C)C)NC(=O)N(Cc1ccccc1)C[C@@H](O)[C@@H](Cc1ccccc1)NC(=O)OC(C)(C)C)C(C)C`, for which the results for the IC50 against Gamma-secretase [1] and against Gamma-secretase [2] were 0.8 µM and 8 µM, respectively.

Regarding `CC(C)C[C@H](NC(=O)N(Cc1ccccc1)C[C@@H](O)[C@H](Cc1ccccc1)NC(=O)OC(C)(C)C)C(=O)N[C@H](C(=O)OC(C)(C)C)C(C)C`, the IC50 against Gamma-secretase [3] worked out at 0.3 µM; on Gamma-secretase [4] it was 6 µM.

As for `COC(=O)[C@H](NC(=O)[C@@H](CC(C)C)NC(=O)N(Cc1ccccc1)C[C@@H](O)[C@H](Cc1ccccc1)NC(=O)OC(C)(C)C)C(C)C`, the IC50 against Gamma-secretase [1] is 0.03 µM; against Gamma-secretase [2], 0.6 µM.

Turning to `CC(C)C[C@@H](NC(=O)N(Cc1ccccc1)C[C@@H](O)[C@@H](Cc1ccccc1)NC(=O)OC(C)(C)C)C(=O)N[C@@H](C(=O)OC(C)(C)C)C(C)C`, the results for the IC50 against Gamma-secretase [3] and on Gamma-secretase [4] were 3 µM and 6.2 µM, respectively.

`CC(C)C[C@H](NC(=O)N(Cc1ccccc1)C[C@@H](O)[C@H](Cc1ccccc1)NC(=O)OC(C)(C)C)C(=O)N[C@H](CC(C)C)C(=O)OC(C)(C)C`: the IC50 against Gamma-secretase [3] was 0.4 µM; against Gamma-secretase [4], 5 µM.

For the molecule `COC(=O)[C@H](NC(=O)[C@@H](CC(C)C)NC(=O)N(C[C@@H](O)[C@@H](Cc1ccccc1)NC(=O)OC(C)(C)C)C(C)C)C(C)C`, the results for the IC50 at Gamma-secretase [1] and at Gamma-secretase [2] were 4 µM and 8 µM, respectively.
